Measurements taken from the EternaBench riboswitch data.

Test system: MS2 coat protein
Assay: apparent Kd, MS2 coat protein; higher = weaker binding; RNA-MaP array; FMN 200 µM where present
Method in brief: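 In 100 mM Tris-HCl pH 7.5, 80 mM KCl, 4 mM MgCl2, BSA, DTT, yeast tRNA and Tween-20, SNAP-549-labelled MS2 coat protein was titrated from 0.7 or 1.5 nM, doubling to 3 µM, over designs transcribed by stalled E. coli RNA polymerase on Illumina sequencing-chip clusters. This was done first without ligand, then with ligand held constant. After green signal was normalised to red-channel RNA signal and control-cluster median Fmax, the apparent Kd was taken as the median of filtered per-cluster binding-curve fits.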

[1] = designed as: ON switch for flavin mononucleotide, no ligand
[2] = ligand present: flavin mononucleotide, designed as: ON switch for flavin mononucleotide
[3] = designed as: OFF switch for flavin mononucleotide, no ligand
[4] = ligand present: flavin mononucleotide, designed as: OFF switch for flavin mononucleotide

Sequence	apparent Kd [1] [nM]	apparent Kd [2] [nM]	apparent Kd [3] [nM]	apparent Kd [4] [nM]
GUAGCAUACCGAGGAUAUUCAGGGCGUGGAUAGACAUGAGGAUCACCCAUGUGGCGAAAGCCUAGGGAGAAGGCGGAAUGCUAC	26.9	17.6		
GUAGCUUUCCGAGGAUAUUCAUACCGGAAACGGACAUGAGGAUCACCCAUGUGGCGAAAGCCUUGGGAGAAGGCGGAAAGCUAC	446	23.4		
AUACAUGAGGAUCACCCAUGUUACUGGGUCUUAAUAGAACGUAGAAGGAUGAUAUUAUAAAUAACAUAGGAUAUACAAUAUUGU			132	64.2
GUUAGUUAAGGAUAUACAGGGAGCUGCGGCGUCUCGCCGCAACAUGAGGAUCACCCAUGUAGAAGGUGGCCAUU			548	586
UAGAUGGGAGGAUAUACGUAGAUGCAGGUUCGUGUGGUUCUACAUGAGGAUCACCCAUGUAGAAGGCCCGUCUU			16.6	27.5
GCCGUGUUAGGAUAUUAAAGACCUGCGCCAAACGCAGGAAGUAAGAAGGAACAUGAGGAUCACCCAUGUGUCCG			17.2	14.5
ACGUCUUAGUAGAAGGGACAUCGGCUGGUAAGCAUCAUCUCCUUCUCACAUGAGGAUCACCCAUGUCAGGAUAUACUAAGAUAC			12.9	38.7
ACCUGCCGUGGCACGGUAGUACCGGAGGAUAUCCGCGUCGGUCAUGACAUGAGGAUCACCCAUGUGGAGAAGGCUGGUUUGUCC			11.9	24.8
CGUUGGUCAGGAUAUGGUGGGCUGGUGAGAGGGCCGGGUGGCUAGAAGGGACAUGAGGAUCACCCAUGUACGGC			40.4	28.2
UAAAAGUUAGGAUAUACAUGAGGAUCACCCAUGUCGCGGAACCGCGGCGAUUACUCCUGUAGAAGGAACAUCGU			165	291
UACGUACAGAAGUACUCCGGGUCCAGAAGGGACAUGAGGAUCACCCAUGUACCGUUGAUUGCUUGUCAGGAUAUGGACCCGGCC			7.29	28.5
AUUUUGUCAGGAUAUGAGUAGUAGGACGAAAGUGUUAUUAUUUAGAAGGGACAUGAGGAUCACCCAUGUUUUCC			12.7	16.7
UCACUCAAGUUAGGAUAUGGAUCGGAAAACGAUCCAGAAGGAACAUGGGAACAUGAGGAUCACCCAUGUUCCAGAAACGAGUGA	413	155		
ACAUGAGGAUCACCCAUGUGGAGUGAAGAAGGUAGAUACUUAUGACUCUCCCAUGUACAUAGGACUGAGGAUAUUCUAAUAAUU	30.8	24		
AUUAAACAUGAGGAUCACCCAUGUAAUAUUAUGGGAGGAUAUGCGAAUUUAAUUAAUUAAGCAGAAGGCCUAAUUA	108	19		
ACAUAGUGAGGAUAUGCUGCUCGUCACUUGCGUGAUGAGUAGCAGAAGGCACAUGAGGAUCACCCAUGUAAAGA			42.3	63.7
AAUUAUUUACAGAAGGAGUUAAAAGGAGUAUUACUAGGAUAUGUUCACAUGAGGAUCACCCAUGUCAUAUUGGGAUUUAUUUUU			22.5	22.6
GCAGCGCCUGACAUGAGGAUCACCCAUGUUAGAUUGUUAAGUCAGGAUAUAGUCUAGAAACUAGACUAGAAGGGAUAUGCUGCU	15	8.03		
AGCUACGUUUCGUAGCAGCUAGGUGAGGAUAUCCACUCAACAUGAGGAUCACCCAUGUAAACAUGGGAGAAGGCGCCUAGAAAG	63.4	9.63		

Sequence	apparent Kd [1] [nM]	apparent Kd [2] [nM]	apparent Kd [3] [nM]	apparent Kd [4] [nM]
UUUUUUUGCUGAGGAUAUAGCGCGCGUUUUGCGCUAGAAGGCAGACAUGUGGUUCACCCAUGUACAUGAGGAUCACCCAUGUUA	552	301		
ACGCGAUGGGAGAAGGUACUUUAAAAUAUUUUCACAUGAGGAUCACCCAUGUAAGGAUAUCCCAUCGUUAAAUAUUAUACAGCA			6.49	5.24
UGUGCUAUGUAGAAGGCAGAUCUGAUUCAGAUCUGAGGAUAUACAUGAGGAUCACCCAUGUUAUGCACCAGCACGAGAGUGCAU			17.7	91.8
UAAAUACAUGAGGAUCACCCAUGUCAAAAGACAUGAGGAUAUGUACAGACUUCGGUCUGUACAGAAGGCAUGAAUA	652	46.7		
CGGAGACAUGAGGAUCACCCAUGUCGUCGUCACAGAGGAUAUGGGAGCGUCAGGGACGCAUCAGAAGGCUGAAAGC	32.5	19.1		
CAGAUCGAUGUGAGGAUAUCUGUGUUACCCUGUAAGGAGAAGGCACAUGAGGAUCACCCAUGUGAUUCGGUCCU			40.4	36.3
AUCAGCUUGUCAGGAUAUGCGUGUCAACGAAAGUUGACAAUCUUAAUAACAUGAGGAUCACCCAUGUAGAAGGGACGAGCUGAU			17.1	17.9
UCCUUGUCCUGAGGAUAUCCGUAGUGACCGAAAGGAGAAGGCAGGACAUGAGGAUCACCCAUGUACCCAGAAAACGUGCAGAGU			48.1	525
GUCCUACAUGAGGAUCACCCAUGUAAGGAUAUGCUAGCGGUCGGAAGACUGACUGCUAGCAGAAGGUACAUGAU			15	24.5
CGCAAACUUGGGUUUAAUGGUGCAUAGGAUAUGCUUGUACAUGAGGAUCACCCAUGUACUAUUGUGCAGAAGGGUGCAUUUGCG	7.97	5.77		
GCCUGGACAGAGAAGGGCUACUCCAACCACAUGAGGAUCACCCAUGUUAGCAGGAUAUCUGGCAGGGCAUCCUCAAUUAUUAAA	91.6	19.8		
UGUAUGGACAGAGGAUAUACGGCUAGGAGAUACUAGCUACUAUUCCUCACAUGAGGAUCACCCAUGUAGAAGGCUGUCCAUACU			18	145
UAAAAGCUAGGAUAUACAUGAGGAUCACCCAUGUAAUCUCUCACUUACACGGAGGAUCGUAGAAGGAGCACAAA			21.7	55.6
CGUUUAUUUAUGGGUUUAUAUUAUGAGGAUAUCAAUAUUUUAUACAUGAGGAUCACCCAUGUUACUGAGAAGGCAUAAUUAACG	10.9	6.44		
CUUCGUAUAGAGGAUAUAGGAUACGAAAGUGUCCUAGAAGGCUGUACAUGAGGAUCACCCAUGUACUUCAGAUC			13.2	16.4
AAACAGGGAGGAUAUACAUAGAUCCUCUAACCUAAUAGGUCACAUGAGGAUCACCCAUGUAGAAGGCCCUUAGG			12.4	12.2
GGCGAACGGGCUUACAUGAGGAUCACCCAUGUAGACUCAUGGUAGGAUAUGCUGUACAAAGUACAGCAGAAGGGCCGGUGAGCU	89.1	43.5		
UAUUAGCUAGGAUAUACAUGAGGAUCACCCAUGUCACGGGUCCACUCAUCCUAUGCGUGUAGAAGGAGCGACCC			22.9	26.6
UUACUAUAACAGAAGGCUAGAUAAUAUAUAAAUGGAGGAUAUGUUACAUGAGGAUCACCCAUGUUUCACCCACAUGAGGAUCAC			16.4	52.2

Sequence	apparent Kd [1] [nM]	apparent Kd [2] [nM]	apparent Kd [3] [nM]	apparent Kd [4] [nM]
CGUCCACAUGAGGAUCACCCAUGUUAGGAUAUAAACGCCGUAGUCCAAGGACGGGCCUUUAGAAGGAGCGCGGG			13.9	25.6
CUCAUGUGAGGAUAUCAGUAGUAAAAAAAUAAAAUUACUACUGAGAAGGCACAUGAGGAUCACCCAUGUGCCUU			15.6	12.9
GCAAAAGUCCUGAGGGUAGGAGACAGAAGGGCACCGGGAUCACUCCACAUGAGGAUCACCCAUGUGCAGGAUAUGUCGGCUGAA			22.3	327
AAGAAACAUGAGGAUCACCCAUGUGAGGAUAUGAUGCGAAUUAUGUAUGUAGUAAGCAUCAGAAGGCACAAAGG			127	203
ACUUGUAAGUAGAAGGUAGUCAUUAUAUUAAUCAUGUAAACAUGAGGAUCACCCAUGUAGAGUACUAAGGAUAUACAUCGAUAG				9.91
GCGUGGUUCUAGAAGGUGCUAGCGAUAAGCUAGCAAGGAUAUAGACAUGAGGAUCACCCAUGUCUUAAUGAAAUGGACACACGC			5.3	4.85
UUUUAACAUGAGGAUCACCCAUGUGAGGAUAUCGAAAUUUAUAUUAAUAUUAAUAUUACGAGAAGGCACAUUUU			77.8	101
GUAGCAUACCGAGGAUAUUCAGGGCGUAAAUAAACAUGAGGAUCACCCAUGUGGCGAAAGCCUAGGGAGAAGGCGGAAUGCUAC	17.1	16.8		
AAGAAGUCAGGAUAUCCAGCUCGUCACUUGCGUGAUGAGUUGGAGAAGGGACAUGAGGAUCACCCAUGUAAAGA			56.1	49.3
AUACUUAAUGAAGGAUAUCUUAGCAUAAACCUGAGAGAAGGUCAUUAUUACAUGAGGAUCACCCAUGUUGUAGUUAAUGGGUAA			199	254
GGAGGACAUGAGGAUCACCCAUGUGGAUGAUCGCUAGGAUAUGCGUGCAGGAAGAGUGGUGCAGAAGGAGUGGGAU	451	288		
UGACGGAGCUGAGGAUAUUACAUGAGGAUCACCCAUGUAAGUCUCCAGGAAACUGGAGACAAAUGUAAGAAGGCAGCUCCGUCA			18.7	27.9
AAACAACGUCAGAAGGCCGAUGGAUUUGACCACGGAGGAUAUGACAUGAGGAUCACCCAUGUGAUGCUUCUAACCCGCUGGGCC			31.3	289
AUUUAGUGCGAGAAGGCGUGGUCACAUGAGGAUCACCCAUGUCAGUACACGAGGAUAUCGAUUCACUGUGUUAAUACAAGUGAC	77.9	6.68		
CACGAGCUAGGAUAUACAUGAGGAUCACCCAUGUAAGUCAUGCGGUCACAUCUGACAGGUAGAAGGAGCGCGUC			39.3	126
AUACCACGAGGAUAUCGUCUAUUUCACAUGAGGAUCACCCAUGUUAUCUUUGUUUCGUUUCGAGAAGGCGUGUUUU			33.1	23.2
CUAUAUAAUACCUCAUGUACAUGAGGAUCACCCAUGUUAACUAAGGAUAUAUUUAUAUUAAUAAAGUAGAAGGUAGUACUAUUU			23.4	18.8
AAAAAACAUGAGGAUCACCCAUGUAAAAAUAUGGGAGGAUAUUCAAACACGAAAGUGAAAGAAGAAGGCCUAAAAA	66.6	23.3		
